Assay results from ChEMBL document CHEMBL4837210 (Eur J Med Chem, 2021).
Converted amounts (≈) assume the structure as drawn.

Columns and labels:
[1] = test system: Enterococcus faecalis; assay: Antibacterial activity against vancomycin-susceptible Enterococcus faecalis ATCC 29212 assessed as bacterial growth inhibition incubated for 24 hrs by CLSI protocol based broth microdilution method; assay type: functional
[2] = test system: Escherichia coli; assay: Antibacterial activity against penicillin-susceptible Escherichia coli ATCC 25922 assessed as inhibition of bacterial growth measured by broth microdilution method; assay type: functional; settings: time 24 hrs
Procedure, shortened: (§1)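 Broth microdilution in Mueller Hinton broth. A 0.5 McFarland suspension was diluted tenfold, giving an inoculum of 1.5 × 10⁷ cfu/mL. This was added to 2-fold serial compound dilutions from […]. Plates were incubated aerobically at 37 °C for 24 h. MIC was the lowest concentration with no visible turbidity.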

[3] = test system: Streptococcus pyogenes; assay: Antibacterial activity against erythromycin-susceptible Streptococcus pyogenes clinical isolate 1 assessed as bacterial growth inhibition incubated for 24 hrs by CLSI protocol based broth microdilution method; assay type: functional
[4] = test system: Staphylococcus aureus; assay: Antibacterial activity against Staphylococcus aureus assessed as inhibition of bacterial growth measured by broth microdilution method; assay type: functional; settings: time 24 hrs; procedure, shortened: as §1
[5] = test system: Enterococcus faecalis; assay: Antibacterial activity against vancomycin-resistant Enterococcus faecalis ATCC 51299 assessed as bacterial growth inhibition incubated for 24 hrs by CLSI protocol based broth microdilution method; assay type: functional
[6] = test system: Pseudomonas aeruginosa; assay: Antibacterial activity against penicillin-susceptible Pseudomonas aeruginosa ATCC27853 assessed as bacterial growth inhibition incubated for 24 hrs by CLSI protocol based broth microdilution method; assay type: functional
[7] = test system: Bacillus pumilus; assay: Antibacterial activity against penicillin-susceptible Bacillus pumilus CMCC 63202 assessed as bacterial growth inhibition by broth dilution method; assay type: functional; settings: time 24 hrs; procedure, shortened: as §1
[8] = test system: Streptococcus pyogenes; assay: Antibacterial activity against erythromycin-resistant Streptococcus pyogenes 2 assessed as bacterial growth inhibition incubated for 24 hrs by CLSI protocol based broth microdilution method; assay type: functional
[9] = test system: Staphylococcus aureus; assay: Antibacterial activity against erythromycin-susceptible Staphylococcus aureus ATCC 25923 assessed as bacterial growth inhibition incubated for 24 hrs by CLSI protocol based broth microdilution method; assay type: functional
[10] = test system: Staphylococcus aureus; assay: Antibacterial activity against methicillin-resistant Staphylococcus aureus ATCC 43300 assessed as inhibition of bacterial growth by broth microdilution method; assay type: functional; settings: time 24 hrs
Procedure, shortened: (§2)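 Broth microdilution MIC. A 0.5 McFarland suspension was diluted 10-fold and added at 1.5 × 10⁷ cfu/mL to 2-fold dilutions (0.125–64) in Mueller Hinton broth. Incubated aerobically 24 h at 37 °C. MIC was the lowest concentration with no visible turbidity.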

[11] = test system: Staphylococcus epidermidis; assay: Antibacterial activity against penicillin-resistant Staphylococcus epidermidis assessed as inhibition of bacterial growth measured by broth microdilution method; assay type: functional; settings: time 24 hrs
[12] = test system: Enterococcus faecium; assay: Antibacterial activity against vancomycin-resistant Enterococcus faecium ATCC 51559 assessed as bacterial growth inhibition incubated for 24 hrs by CLSI protocol based broth microdilution method; settings: ATCC 51559, 24 h
[13] = test system: Enterococcus faecium; assay: Antibacterial activity against vancomycin-susceptible Enterococcus faecium ATCC19434 assessed as bacterial growth inhibition incubated for 24 hrs by CLSI protocol based broth microdilution method; settings: ATCC19434, 24 h
[14] = test system: Staphylococcus aureus; assay: Antibacterial activity against penicillin-resistant Staphylococcus aureus assessed as inhibition of bacterial growth measured by broth microdilution method; assay type: functional; settings: time 24 hrs; procedure, shortened: as §2
[15] = test system: Bacillus subtilis; assay: Antibacterial activity against penicillin-susceptible Bacillus subtilis ATCC 9372 assessed as bacterial growth inhibition incubated for 24 hrs by CLSI protocol based broth microdilution method; assay type: functional
[16] = test system: Staphylococcus aureus; assay: Bactericidal activity against penicillin-resistant Staphylococcus aureus measured after 24 hrs by CLSI protocol based method; assay type: functional
Procedure, shortened: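 MBC after broth microdilution. After 24 h, aliquots from clear wells were plated on tryptic soy agar and incubated aerobically 24 h at 37 °C. MBC was the lowest concentration giving no colonies.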

[17] = test system: Bacillus subtilis; assay: Bactericidal activity against penicillin-susceptible Bacillus subtilis ATCC 9372 measured after 24 hrs by CLSI protocol based method; assay type: functional
Procedure, shortened: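 MBC followed on from the 24 h broth microdilution MIC plates. Aliquots from clear wells were spread on tryptic soy agar and incubated aerobically at 37 °C for 24 h. MBC was the minimum concentration giving no colonies.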

SMILES | MIC [1] [µg/mL] | MIC [2] [µg/mL] | MIC [3] [µg/mL] | MIC [4] [µg/mL] | MIC [5] [µg/mL] | MIC [6] [µg/mL] | MIC [7] [µg/mL] | MIC [8] [µg/mL] | MIC [9] [µg/mL] | MIC [10] [µg/mL] | MIC [11] [µg/mL] | MIC [12] [µg/mL] | MIC [13] [µg/mL] | MIC [14] [µg/mL] | MIC [15] [µg/mL] | MBC [16] [µg/mL] | MBC [17] [µg/mL]
Cc1cccc(C#Cc2c3ccccc3[n+](C)c3ccccc23)c1.[I-] | 4 | > 64 | 4 | 2 | 8 | > 64 | 2 | 4 | 2 | 2 | 4 | 4 | 8 | 2 | 2 |  | 
CN[C@H](CC(C)C)C(=O)N[C@H]1C(=O)N[C@@H](CC(N)=O)C(=O)N[C@H]2C(=O)N[C@H]3C(=O)N[C@H](C(=O)N[C@H](C(=O)O)c4cc(O)cc(O)c4-c4cc3ccc4O)[C@H](O)c3ccc(c(Cl)c3)Oc3cc2cc(c3O[C@@H]2O[C@H](CO)[C@@H](O)[C@H](O)[C@H]2O[C@H]2C[C@](C)(N)[C@H](O)[C@H](C)O2)Oc2ccc(cc2Cl)[C@H]1O [VANCOMYCIN] |  | > 64 | 0.25 (≈ 0.173 µM) |  |  | > 64 | 2 (≈ 1.38 µM) | 1 (≈ 0.69 µM) |  |  |  |  | 2 (≈ 1.38 µM) |  | 0.5 (≈ 0.345 µM) |  | 
CC(=O)NC[C@H]1CN(c2ccc(N3CCOCC3)c(F)c2)C(=O)O1 [LINEZOLID] |  | > 64 | 1 (≈ 2.96 µM) |  |  | > 64 | 2 (≈ 5.93 µM) | 1 (≈ 2.96 µM) |  |  | 4 (≈ 11.9 µM) |  |  |  | 0.5 (≈ 1.48 µM) | 16 (≈ 47.4 µM) | 64 (≈ 190 µM)
C[n+]1c2ccccc2c(-c2ccc(-c3ccccc3)cc2)c2ccccc21.[I-] | 4 | 64 | 0.5 | 0.25 | 4 | > 64 | 1 | 1 | 0.125 | 16 | 2 | 2 | 4 | 8 | 1 |  | 
CCCCc1ccc(-c2c3ccccc3[n+](C)c3ccccc23)cc1.[I-] | 4 | 64 | 1 | < 0.125 | 4 | > 64 | 1 | 2 | 0.03 | 2 | 2 | 2 | 4 | 8 | 0.5 |  | 
C[n+]1c2ccccc2c(C#Cc2ccc(-c3ccccc3)cc2)c2ccccc21.[I-] |  | > 64 | 16 | 16 | > 64 | > 64 | 8 | 16 | 8 | 16 | 8 | > 64 |  | 16 | 8 |  | 
